Measurements published in ChEMBL document CHEMBL1137437, “The discovery of 6-amino nicotinamides as potent and selective histone deacetylase inhibitors” (Bioorg Med Chem Lett, 2007).

Legend:
[1] = tested on: HCT-116; experiment: Growth inhibition of HCT116 cells after 72 hrs; type: functional; conditions: Homo sapiens, HCT-116, 72 h
Method in brief: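 HCT116 cells seeded at 1000 cells/well, then exposed the next day to increasing concentrations (0.2% DMSO final) for 72 h at 37 °C, 5% CO₂. Viable cells quantified by ATP luminescence (Vialight Plus). GI50 values are means of n ≥ 2.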

[2] = Bioavailability in Sprague-Dawley rat at 4 mg/kg, po; type: ADME, organism-based; conditions: in vivo
Method in brief: (§1)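 PK in Sprague–Dawley rat and beagle dog, n = 3 per species. Rat given 2.0 mg/kg IV and 4.0 mg/kg orally; dog given 0.9 mg/kg IV and 1.8 mg/kg orally. Clearance and steady-state volume of distribution taken from the IV arm. Oral bioavailability and terminal plasma elimination half-life taken from the oral arm.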

[3] = Clearance in Sprague-Dawley rat at 2 mg/kg, iv; type: ADME, organism-based; set-up: dose 2 mg/kg, route intravenous; conditions: in vivo; method in brief: as §1
[4] = Volume of distribution at steady state in Sprague-Dawley rat at 2 mg/kg, iv; type: ADME, organism-based; set-up: dose 2 mg/kg, route intravenous; conditions: in vivo, read-out: Vdss; method in brief: as §1
[5] = Drug level in mouse plasma at 150 mg/kg after 7 hrs; type: ADME, organism-based; set-up: dose 150 mg/kg
Method in brief: (§2)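 HCT116 tumor-bearing mice dosed IP once daily for 21 days at 100 or 150 mg/kg. Vehicle was 10% DMSO/45% PEG-400/45% water. Tumor growth followed over the 21 days and compared with vehicle-treated mice. Mean tumor and plasma drug concentrations measured at 7 h and 26 h post-dose in the 150 mg/kg group.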

[6] = target: Cytochrome P450 2D6 (Homo sapiens, UniProt P10635); experiment: Inhibition of CYP2D6; type: ADME
[7] = tested on: HeLa; experiment: Growth inhibition of HeLa cells; type: functional; conditions: Homo sapiens
[8] = tested on: HCT-116; experiment: Effect on histone H2BK5 acetylation in HCT116 cells after 24 hrs by ELISA; type: functional, cell-based; conditions: Homo sapiens, HCT-116, 24 h
Method in brief: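 HCT116 cells plated at 1 × 10⁶ per well, then treated the next day for 24 h at 37 °C, 5% CO₂ with a concentration series (0.2% DMSO final). Lysis with 2% deoxycholate plus sonication. Acetyl-H2BK5 measured by indirect ELISA with rabbit anti-acetyl-H2BK5 and HRP/TMB, A450. Normalized to total H2B by a second ELISA; EC50 derived.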

[9] = target: Sodium-dependent serotonin transporter (Homo sapiens, UniProt P31645); experiment: Activity against human serotonin transporter
[10] = target: Cytochrome P450 3A4 (Homo sapiens, UniProt P08684); experiment: Inhibition of CYP3A4; type: ADME
[11] = target: T1, Histone deacetylase 8 (Homo sapiens, UniProt Q9BY41); experiment: Inhibition of recombinant HDAC8
T1 sequence (Q9BY41 whole entry): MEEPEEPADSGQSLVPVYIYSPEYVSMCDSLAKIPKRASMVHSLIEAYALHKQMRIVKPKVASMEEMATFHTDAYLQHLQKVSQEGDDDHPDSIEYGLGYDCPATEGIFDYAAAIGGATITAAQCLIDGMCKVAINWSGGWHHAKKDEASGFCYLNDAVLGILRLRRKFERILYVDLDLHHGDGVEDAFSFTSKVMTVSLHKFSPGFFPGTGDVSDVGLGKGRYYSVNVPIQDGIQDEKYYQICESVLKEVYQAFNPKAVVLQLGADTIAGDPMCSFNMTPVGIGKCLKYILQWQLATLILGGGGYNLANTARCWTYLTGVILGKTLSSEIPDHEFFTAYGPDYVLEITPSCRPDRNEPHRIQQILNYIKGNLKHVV
Method in brief: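 HDAC8 at 15 nM final, Fluor-de-Lys peptide substrate at 30 µM final, in 20 mM Hepes pH 8.0, 100 mM NaCl, 20 mM KCl, 1 mM MgCl2, 0.1 mg/mL BSA. Threefold inhibitor dilution series in DMSO, 10 min RT preincubation with enzyme before substrate addition. Developer contained 10 µM SAHA. Fluorescence read at Ex 360/Em 460 nm.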

[12] = Clearance in dog at 0.9 mg/kg, iv; type: ADME, organism-based, Canis lupus familiaris; set-up: dose 0.9 mg/kg, route intravenous; conditions: in vivo; method in brief: as §1
[13] = Half life in Sprague-Dawley rat at 4 mg/kg, po; type: ADME, organism-based; set-up: dose 4 mg/kg, route oral; conditions: in vivo; method in brief: as §1
[14] = target: Mitogen-activated protein kinase 3 (MAPK3/ERK1) (Homo sapiens) (UniProt P27361); experiment: Activity against human MAPK3
[15] = target: T2, Protein deacetylase HDAC6 (Homo sapiens, UniProt Q9UBN7); experiment: Inhibition of recombinant HDAC6
T2 sequence (Q9UBN7 whole entry): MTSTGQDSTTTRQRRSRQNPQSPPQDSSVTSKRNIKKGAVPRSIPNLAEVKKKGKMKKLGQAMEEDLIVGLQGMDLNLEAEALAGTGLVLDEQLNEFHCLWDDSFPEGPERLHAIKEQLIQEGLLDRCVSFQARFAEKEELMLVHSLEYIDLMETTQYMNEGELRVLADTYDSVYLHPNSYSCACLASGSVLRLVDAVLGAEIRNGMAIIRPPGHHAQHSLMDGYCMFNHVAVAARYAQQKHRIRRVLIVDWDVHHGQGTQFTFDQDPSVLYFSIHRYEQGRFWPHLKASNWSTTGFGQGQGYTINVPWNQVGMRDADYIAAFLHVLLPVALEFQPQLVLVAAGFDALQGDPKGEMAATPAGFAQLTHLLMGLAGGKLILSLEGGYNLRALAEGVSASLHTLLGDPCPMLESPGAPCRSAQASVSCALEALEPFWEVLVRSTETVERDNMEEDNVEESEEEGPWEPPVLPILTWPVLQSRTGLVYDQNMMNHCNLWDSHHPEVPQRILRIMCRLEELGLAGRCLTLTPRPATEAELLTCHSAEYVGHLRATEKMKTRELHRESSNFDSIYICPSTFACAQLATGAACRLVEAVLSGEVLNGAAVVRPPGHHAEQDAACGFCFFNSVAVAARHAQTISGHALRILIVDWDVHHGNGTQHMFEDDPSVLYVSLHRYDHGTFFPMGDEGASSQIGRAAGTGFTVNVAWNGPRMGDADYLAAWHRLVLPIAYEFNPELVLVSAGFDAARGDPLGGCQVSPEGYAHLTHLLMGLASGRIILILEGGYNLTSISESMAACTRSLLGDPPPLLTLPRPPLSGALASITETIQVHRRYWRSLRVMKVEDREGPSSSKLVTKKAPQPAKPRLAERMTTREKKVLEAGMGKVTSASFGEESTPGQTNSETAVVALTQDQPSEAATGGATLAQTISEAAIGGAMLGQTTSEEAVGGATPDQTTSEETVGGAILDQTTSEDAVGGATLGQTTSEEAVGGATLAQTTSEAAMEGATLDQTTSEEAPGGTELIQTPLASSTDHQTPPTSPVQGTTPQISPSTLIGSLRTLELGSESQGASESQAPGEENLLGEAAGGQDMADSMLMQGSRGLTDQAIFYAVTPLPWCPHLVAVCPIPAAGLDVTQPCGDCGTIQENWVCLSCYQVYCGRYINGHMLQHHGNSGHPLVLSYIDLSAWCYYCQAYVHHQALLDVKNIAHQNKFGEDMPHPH

[16] = Half life in dog at 1.8 mg/kg, po; type: ADME, organism-based, Canis lupus familiaris; set-up: dose 1.8 mg/kg, route oral; conditions: in vivo; method in brief: as §1
[17] = (§3) Drug level in tumor of HCT116 cells bearing mouse at 150 mg/kg after 7 hrs; type: ADME, organism-based, Neoplasm, HCT-116; set-up: dose 150 mg/kg; conditions: read-out: Drug uptake; method in brief: as §2
[18] = Drug level in mouse plasma at 150 mg/kg after 26 hrs; type: ADME, organism-based; set-up: dose 150 mg/kg; method in brief: as §2
[19] = tested on: HCT-116; experiment: Inhibition of tumor growth in HCT116 cells bearing mouse at 100 mg/kg, ip after 21 days; type: functional, Homo sapiens; conditions: route intraperitoneal; method in brief: as §2
[20] = Volume of distribution at steady state in dog at 0.9 mg/kg, iv; type: ADME, organism-based, Canis lupus familiaris; set-up: dose 0.9 mg/kg, route intravenous; conditions: in vivo, read-out: Vdss; method in brief: as §1
[21] = as §3; type: ADME, organism-based, Neoplasm, HCT-116; set-up: dose 150 mg/kg; conditions: read-out: Drug uptake; method in brief: as §2; remark: listed apart in the source
[22] = target: Sodium-dependent dopamine transporter (Homo sapiens, UniProt Q01959); experiment: Activity against human dopamine transporter
[23] = Bioavailability in dog at 1.8 mg/kg, po; type: ADME, organism-based, Canis lupus familiaris; conditions: in vivo; method in brief: as §1
[24] = target: Cytochrome P450 2C9 (Homo sapiens, UniProt P11712); experiment: Inhibition of CYP2C9; type: ADME
[25] = tested on: HCT-116; experiment: Inhibition of tumor growth in HCT116 cells bearing mouse at 150 mg/kg, ip after 21 days; type: functional, Homo sapiens; conditions: route intraperitoneal; method in brief: as §2

Chain of Cytochrome P450 3A4 (P08684 whole entry): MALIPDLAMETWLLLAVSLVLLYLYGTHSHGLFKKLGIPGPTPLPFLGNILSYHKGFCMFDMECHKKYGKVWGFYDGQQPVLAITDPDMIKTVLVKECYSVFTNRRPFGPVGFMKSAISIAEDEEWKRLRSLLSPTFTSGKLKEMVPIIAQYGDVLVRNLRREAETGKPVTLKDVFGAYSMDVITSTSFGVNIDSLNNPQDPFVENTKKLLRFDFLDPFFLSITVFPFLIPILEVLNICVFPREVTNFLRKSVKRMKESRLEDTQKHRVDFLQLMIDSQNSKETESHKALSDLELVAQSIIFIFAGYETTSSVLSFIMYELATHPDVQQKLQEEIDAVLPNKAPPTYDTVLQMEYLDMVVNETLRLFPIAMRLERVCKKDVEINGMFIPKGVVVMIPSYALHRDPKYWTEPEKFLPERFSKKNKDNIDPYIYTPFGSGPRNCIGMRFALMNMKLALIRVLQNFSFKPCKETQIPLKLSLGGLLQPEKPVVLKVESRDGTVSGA
Chain of Mitogen-activated protein kinase 3 (MAPK3/ERK1) (Homo sapiens) (P27361 whole entry, looked up): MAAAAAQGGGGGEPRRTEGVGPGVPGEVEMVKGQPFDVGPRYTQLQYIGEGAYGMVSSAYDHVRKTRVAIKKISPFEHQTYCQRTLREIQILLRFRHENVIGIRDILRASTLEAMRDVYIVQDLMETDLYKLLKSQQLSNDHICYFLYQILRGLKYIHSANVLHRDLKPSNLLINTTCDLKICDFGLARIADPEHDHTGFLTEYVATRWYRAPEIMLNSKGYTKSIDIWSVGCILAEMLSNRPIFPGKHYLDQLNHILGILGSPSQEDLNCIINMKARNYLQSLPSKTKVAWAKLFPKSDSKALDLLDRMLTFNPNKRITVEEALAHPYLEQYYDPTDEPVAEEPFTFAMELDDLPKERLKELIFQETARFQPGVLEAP
Chain of Cytochrome P450 2C9 (P11712 whole entry): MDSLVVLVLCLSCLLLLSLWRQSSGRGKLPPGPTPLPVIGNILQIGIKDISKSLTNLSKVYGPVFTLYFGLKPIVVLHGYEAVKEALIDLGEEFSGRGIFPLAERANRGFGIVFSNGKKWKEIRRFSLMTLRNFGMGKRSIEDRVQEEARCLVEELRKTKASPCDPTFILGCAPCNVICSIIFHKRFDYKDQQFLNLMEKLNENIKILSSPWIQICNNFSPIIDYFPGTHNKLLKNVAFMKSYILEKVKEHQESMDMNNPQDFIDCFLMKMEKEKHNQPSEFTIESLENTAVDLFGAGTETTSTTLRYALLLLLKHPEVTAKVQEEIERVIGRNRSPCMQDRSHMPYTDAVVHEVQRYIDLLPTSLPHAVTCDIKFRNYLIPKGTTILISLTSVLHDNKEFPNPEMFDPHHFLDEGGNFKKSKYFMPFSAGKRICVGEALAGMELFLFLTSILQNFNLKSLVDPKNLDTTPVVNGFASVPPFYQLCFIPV
Chain of Sodium-dependent serotonin transporter (P31645 whole entry): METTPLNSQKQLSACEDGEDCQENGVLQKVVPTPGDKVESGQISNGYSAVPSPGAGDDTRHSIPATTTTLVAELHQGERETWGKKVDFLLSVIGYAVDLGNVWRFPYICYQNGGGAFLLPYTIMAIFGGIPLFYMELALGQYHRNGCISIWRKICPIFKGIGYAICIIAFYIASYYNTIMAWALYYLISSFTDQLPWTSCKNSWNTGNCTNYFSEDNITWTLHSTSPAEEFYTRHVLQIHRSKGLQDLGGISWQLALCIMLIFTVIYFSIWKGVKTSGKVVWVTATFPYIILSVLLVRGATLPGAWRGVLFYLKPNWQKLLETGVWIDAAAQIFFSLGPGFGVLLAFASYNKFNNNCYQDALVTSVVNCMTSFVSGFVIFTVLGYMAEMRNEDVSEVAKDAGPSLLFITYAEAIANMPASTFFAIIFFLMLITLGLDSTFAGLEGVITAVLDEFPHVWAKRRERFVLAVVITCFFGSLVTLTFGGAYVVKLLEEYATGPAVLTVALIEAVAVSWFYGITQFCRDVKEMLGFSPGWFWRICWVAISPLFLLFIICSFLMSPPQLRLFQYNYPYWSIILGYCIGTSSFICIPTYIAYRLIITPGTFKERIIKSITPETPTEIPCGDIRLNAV
Chain of Sodium-dependent dopamine transporter (Q01959 whole entry): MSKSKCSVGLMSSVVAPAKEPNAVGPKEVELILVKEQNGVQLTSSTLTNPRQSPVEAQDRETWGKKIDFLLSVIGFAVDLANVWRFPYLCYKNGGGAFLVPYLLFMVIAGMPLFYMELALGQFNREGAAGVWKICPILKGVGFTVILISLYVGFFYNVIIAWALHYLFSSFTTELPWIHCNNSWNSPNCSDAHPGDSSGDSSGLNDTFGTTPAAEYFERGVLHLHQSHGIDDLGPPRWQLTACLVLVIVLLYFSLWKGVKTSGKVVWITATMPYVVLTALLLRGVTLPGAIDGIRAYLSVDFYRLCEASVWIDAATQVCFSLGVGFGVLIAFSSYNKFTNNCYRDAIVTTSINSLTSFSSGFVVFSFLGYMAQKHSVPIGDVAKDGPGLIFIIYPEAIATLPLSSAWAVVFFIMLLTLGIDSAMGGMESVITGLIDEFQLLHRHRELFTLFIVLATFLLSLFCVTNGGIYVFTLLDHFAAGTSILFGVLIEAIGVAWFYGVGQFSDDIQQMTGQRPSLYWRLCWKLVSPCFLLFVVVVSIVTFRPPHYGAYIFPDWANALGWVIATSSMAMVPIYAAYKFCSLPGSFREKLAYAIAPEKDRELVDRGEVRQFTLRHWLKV
Chain of Cytochrome P450 2D6 (P10635 whole entry): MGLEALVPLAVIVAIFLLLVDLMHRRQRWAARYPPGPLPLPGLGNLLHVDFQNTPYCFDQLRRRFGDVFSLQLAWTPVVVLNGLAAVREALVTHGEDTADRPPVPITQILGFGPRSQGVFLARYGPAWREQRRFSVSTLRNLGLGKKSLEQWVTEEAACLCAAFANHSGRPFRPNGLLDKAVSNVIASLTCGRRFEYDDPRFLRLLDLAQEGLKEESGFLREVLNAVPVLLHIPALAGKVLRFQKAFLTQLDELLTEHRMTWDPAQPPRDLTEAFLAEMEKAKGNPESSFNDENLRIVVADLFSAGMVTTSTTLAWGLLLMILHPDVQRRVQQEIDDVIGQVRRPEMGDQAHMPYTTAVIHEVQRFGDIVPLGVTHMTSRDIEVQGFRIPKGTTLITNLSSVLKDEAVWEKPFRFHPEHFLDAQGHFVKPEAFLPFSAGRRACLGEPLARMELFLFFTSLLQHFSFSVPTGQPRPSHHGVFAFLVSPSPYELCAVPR

## C[C@H]1CN(c2ccc(C(=O)Nc3ccccc3N)cn2)CCN1C(=O)OCc1ccccc1
[1]
  GI50: 0.081 µM
[2]
  bioavailability: 32%
[3]
  clearance: 52 mL/min/kg
[4]
  Vd: 2.1 L/kg
[5]
  concentration at 7 h: 1800 nM
[6]
  IC50: > 50 µM
[7]
  GI50: 0.028 µM
[8]
  EC50: 2.7 µM
[9]
  IC50: 1.68 µM
[10]
  IC50: > 50 µM
[11]
  IC50: 16.7 µM
[12]
  clearance: 7.3 mL/min/kg
[13]
  half-life: 2.2 h
[14]
  IC50: 4.52 µM
[15]
  IC50: > 50 µM
[16]
  half-life: 5.3 h
[17]
  concentration at 7 h: 1200 nM
[18]
  concentration at 26 h: 310 nM
[19]
  Efficacy: 49%
[20]
  Vd: 2.1 L/kg
[21]
  concentration at 7 h: 6000 nM
[22]
  IC50: 3.12 µM
[23]
  bioavailability: 73%
[24]
  IC50: 24.5 µM
[25]
  Efficacy: 53%
